Reference: publication PMC11725097 (Acta Pharmaceutica Sinica. B, 2024)

Legend:
HepG2 cells [1] = experiment: Formation of compound 3 in lysosomes of HepG2 cells; type: cell-based; details: HepG2, JZ-6 25 μmol/L with BNPP 20 μmol/L or telaprevir 5 μmol/L, 6 h
In short: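 HepG2 cells were treated 6 h with donor (25 µmol/L) alone, with BNPP (20 µmol/L) or with telaprevir (5 µmol/L). For lysosome isolation, cells were Dounce-homogenised and spun at 1000 × g, then 20,000 × g, and the top band taken from an OptiPrep gradient at 100,000 × g, 1 h. Fractions were lysed in cold 70% methanol and analysed by LC–MS/MS, normalised to BCA protein. Triplicate.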

[2] = H2S release within tissue homogenates; type: in vitro ADME, Sprague-Dawley rats; details: donors 250 μmol/L, rat intestine and liver homogenates, 40 min
Carboxypeptidase Y (CPY) [3] = target: T1, Carboxypeptidase Y (CPY) (Saccharomyces cerevisiae, UniProt P00729); experiment: Enzyme; type: biochemical; details: CPY 60 ng/mL; for H2S release over 6 h: donors 5 μmol/L, DNS-N3 10 μmol/L, TBS pH 7.4, 37 °C
T1 sequence (P00729 112-532): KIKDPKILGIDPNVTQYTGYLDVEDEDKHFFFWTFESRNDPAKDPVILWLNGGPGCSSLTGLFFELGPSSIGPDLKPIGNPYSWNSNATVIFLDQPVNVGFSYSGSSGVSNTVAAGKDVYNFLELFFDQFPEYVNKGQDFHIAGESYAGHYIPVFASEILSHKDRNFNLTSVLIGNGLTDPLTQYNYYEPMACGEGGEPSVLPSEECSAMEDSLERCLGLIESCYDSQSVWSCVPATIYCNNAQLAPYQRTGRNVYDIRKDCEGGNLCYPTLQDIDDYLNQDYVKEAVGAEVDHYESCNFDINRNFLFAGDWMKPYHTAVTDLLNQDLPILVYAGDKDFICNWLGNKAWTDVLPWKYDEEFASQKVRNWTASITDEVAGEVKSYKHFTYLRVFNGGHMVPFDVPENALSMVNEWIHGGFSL
In short: (§1)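 Donor at 5 µmol/L final and DNS-N3 probe at 10 µmol/L final were incubated at 37 °C in 10 mmol/L TBS, pH 7.4, with 1% acetonitrile and 1% […]. The enzyme was either CPY at 60 ng/mL or pre-activated recombinant human CTSA at 250 ng/mL. Aliquots were mixed 1:1 with ACN and fluorescence read at Ex/Em 325/450 nm, minus control background. k came from a single-exponential fit, with t1/2 = 0.693/k. Triplicates, mean ± SD.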

[4] = tested on: human hepatic stellate LX-2 cells; experiment: TGF-β1-induced fibrosis in LX-2 cells, ACTA2 and COL1A1 mRNA; type: cell-based; details: LX-2, TGF-β1, 72 h; JZ-HND 25-200 μmol/L, others 200 μmol/L
[5] = target: T2, recombinant human cathepsin A (CTSA) (Homo sapiens, UniProt P10619); experiment: CTSA-catalyzed H2S release, fluorescent probe DNS-N3; type: biochemical; details: donors 5 μmol/L, CTSA 250 ng/mL, pH 7.4, 37 °C
T2 sequence (P10619 29-326 limits assumed): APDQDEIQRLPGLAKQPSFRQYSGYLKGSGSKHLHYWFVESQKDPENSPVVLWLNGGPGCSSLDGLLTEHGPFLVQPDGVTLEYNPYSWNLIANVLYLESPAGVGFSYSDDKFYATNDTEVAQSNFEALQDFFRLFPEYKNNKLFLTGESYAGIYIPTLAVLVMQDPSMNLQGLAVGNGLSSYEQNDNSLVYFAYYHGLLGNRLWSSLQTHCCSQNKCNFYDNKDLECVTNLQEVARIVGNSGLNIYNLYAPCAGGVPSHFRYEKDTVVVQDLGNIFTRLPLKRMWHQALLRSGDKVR
T2 sequence (P10619 327-480 limits assumed): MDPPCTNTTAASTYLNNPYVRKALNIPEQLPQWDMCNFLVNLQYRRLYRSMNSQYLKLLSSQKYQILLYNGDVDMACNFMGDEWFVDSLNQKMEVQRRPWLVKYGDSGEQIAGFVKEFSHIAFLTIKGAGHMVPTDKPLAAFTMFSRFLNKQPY
In short: as §1

RAW264.7 macrophages = experiment: LPS-induced IL-1β and IL-6 release in RAW 264.7 macrophages; type: cell-based, mouse; details: RAW 264.7, LPS 1 μg/mL, 20, 100, 500 μmol/L, 24 h
In short: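 RAW 264.7 cells (2×10^5/well) were plated overnight. Cells were pretreated 1 h with compound or NaHS at 20, 100 or 500 µmol/L, then stimulated with LPS (1 µg/mL) for 24 h. IL-1β and IL-6 in the supernatants were measured by ELISA. Three independent experiments, mean ± SD.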

[6] = Detection of H2S and sulfur-containing species in mouse liver; type: in vivo, BALB/c mice; details: oral JZ-HND 1.0 mmol/kg
In short: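 BALB/c mice received an oral dose of 1.0 mmol/kg. Liver was collected before dosing (0 h) and at 0.5 and 4 h, then homogenised 10:1 in 20 mmol/L HPE-IAM in MeOH to trap H2S and sulfur species as S-alkylated derivatives, and stored below −40 °C. Derivatives were quantified by LC–MS/MS against synthesised standards and calibration curves. n = 3, mean ± SD.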

Carboxypeptidase Y (CPY) [7] = target: T1, Carboxypeptidase Y (CPY); experiment: H2S donor activation by CPY monitored by LC-MS/MS; type: in vitro ADME; details: JZ-HND 5 μmol/L, CPY 60 ng/mL
In short: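 Donor at 5 µmol/L final and DNS-N3 at 10 µmol/L final were incubated with CPY (60 ng/mL) in 10 mmol/L TBS, pH 7.4, with 1% menthol, at 37 °C. Parent loss and formation of products, including DNS-NH2, were quantified by LC–MS/MS against calibration curves. Rate constants came from a single-exponential fit, with t1/2 = 0.693/k. Triplicate runs, mean ± SD.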

[8] = tested on: CCl4-induced liver injury; experiment: CCl4-induced liver injury model in mice; type: in vivo, BALB/c mice; details: 1 mmol/kg oral daily, 4 weeks
LX-2 cells = experiment: ROS induced by TGF-β1 in LX-2 cells; type: cell-based, human; details: LX-2, TGF-β1 10 ng/mL, compound 100 μmol/L, 24 h
In short: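 LX-2 cells were grown in high-glucose DMEM with 10% FBS at 37 °C and 5% CO2, then plated at 1×10^5/well overnight. Cells were co-treated 24 h with compound (100 µmol/L) and TGF-β1 (10 ng/mL). They were loaded with DCFH-DA (10 µmol/L) for 30 min and Hoechst 33342 for 10 min at 37 °C, then imaged by fluorescence microscopy in the GFP channel.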

[9] = Animal pharmacokinetics, mice livers; type: in vivo, BALB/c mice; details: oral JZ-HND 1.0 mmol/kg
In short: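 Male BALB/c mice, fasted 12 h without water, were gavaged at 1 mmol/kg in 0.5% CMC-Na (3 groups, n = 3 each). Plasma was separated by centrifugation and stored below −40 °C. Liver was taken at 0.5, 4 and 8 h post dose and homogenised 10:1 in PBS containing 70% MeOH. Parent and metabolites were quantified by LC–MS/MS.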

HepG2 cells [10] = experiment: MDA; type: cell-based; details: HepG2, FFA 1 mmol/L, 24 h; JZ-6 20, 100, 500 μmol/L; NaHS and JZ-9 500 μmol/L
In short: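 HepG2 cells (7×10^5/well, plated overnight) were co-incubated 24 h with FFA (1 mmol/L) alone or plus compound (20, 100 or 500 µmol/L) or NaHS (500 µmol/L). MDA in cell lysates was measured with a kit by fluorescence at Ex/Em 532/553 nm and normalised to cell counts. Three independent experiments, mean ± SD.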

HepG2 cells [11] = experiment: FFA-induced ROS accumulation in HepG2 cells; type: cell-based; details: HepG2, compound 100 μmol/L 8 h before FFA 1 mmol/L 24 h
HepG2 cells [12] = experiment: Ferroptosis rescue, RSL3-treated HepG2 cells; type: cell-based; details: HepG2, RSL3 4 μmol/L; JZ-6 20 μmol/L, Fer-1 1 μmol/L, 24 h
In short: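 HepG2 cells (5×10^3/well) were plated overnight. Cells were pretreated 2 h with RSL3 (4 µmol/L), then given medium, compound (20 µmol/L) or Fer-1 (1 µmol/L) for 24 h. CCK-8 was added for 2–4 h at 37 °C and absorbance read at 450 nm. Viability is expressed as % of medium-treated control. Three independent experiments, mean ± SD.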

SMILES: O=[N+]([O-])c1ccc(OP(=O)(O)Oc2ccc([N+](=O)[O-])cc2)cc1 [BNPP, bis(p-nitrophenyl) phosphate]
- effect of inhibitor on lysosomal 3 formed from JZ-6 (HepG2 cells [1]): increase in lysosomal 3

SMILES: C1COCCN1.COc1ccc(P(=S)(S)N2CCOCC2)cc1 (stereo not shown) [GYY4137, reference compound]
- H2S release behaviour in homogenates [2]: almost undetectable
- H2S release over 6 h (Carboxypeptidase Y (CPY) [3]): low amount of H2S

SMILES: CNC(=O)[C@H](C)NP(=S)(Oc1ccccc1)c1ccccc1 (stereo partly shown) [JZ-12]
- H2S release over 6 h (Carboxypeptidase Y (CPY) [3]): inadequate

SMILES: Cc1ccc(=O)n(-c2ccc(OP(=O)(N[C@@H](C)C(=O)OC(C)C)c3ccccc3)cc2)c1 (stereo partly shown) [JZ-17]
- mRNA expression of ACTA2 and COL1A1 [4]: did not inhibit the expression of pro-fibrotic genes as much as JZ-HND

SMILES: CC(C)OC(=O)[C@H](C)NP(=S)(Oc1ccc(CCN2CCOCC2)cc1)c1ccccc1 (stereo partly shown) [JZ-18]
- H2S release, rate constant k [5]: 0.2978 h⁻¹
- H2S yield ([5]; 10 h): approximately 37%

SMILES: Cc1ccc(=O)n(-c2ccc(OP(=S)(N[C@@H](C)C(=O)OC(C)C)c3ccccc3)cc2)c1 (stereo partly drawn) [JZ-HND, isopropyl ((4-(5-methyl-2-oxopyridin-1(2H)-yl)phenoxy) (phenyl)phosphorothioyl)-L-alaninate]
- mRNA expression of ACTA2 and COL1A1 [4]: dose-dependently inhibited
- IL-1β and IL-6 secretion (RAW264.7 macrophages): significant inhibition
- H2S release behaviour in homogenates [2]: biphasic and lasted longer
- levels of HSSH and CysSH in liver [6]: no significant change
- levels of GSH, GSSH and CysSSH in liver ([6]; 0.5 h): significant increases
- H2S level in liver tissue ([6]; 0.5 h vs pre-dose (0 h)): significant increase compared to the pre-dose level
- generation of 3, rate constant k (Carboxypeptidase Y (CPY) [7]): 0.3133 h⁻¹
- generation of HND, rate constant k (Carboxypeptidase Y (CPY) [7]): 1.090 h⁻¹
- degradation of donor, rate constant k (Carboxypeptidase Y (CPY) [7]; TBS pH 7.4, 37 °C): 1.085 h⁻¹
- generation of H2S, rate constant k (Carboxypeptidase Y (CPY) [3]; JZ-HND 5 μmol/L, pH 7.4, 37 °C): 0.3748 h⁻¹
- collagen fiber accumulation (Masson's trichrome) [8]: significantly slowed collagen fiber accumulation
- hepatic ballooning and inflammatory cell infiltration (H&E) [8]: significantly reduced
- hepatic expression of oxidative stress genes (Gpx1, Sod1, Sod2, Cat) [8]: rebounded
- hepatic tissue GPX activity [8]: significant increase
- liver gene levels of fibrotic markers (Tgfb1, Col1a1, Col3a1, Acta2) [8]: reversals of the increased gene levels
- liver mRNA levels of Nfkb1, Il1b and Tnfa [8]: strongly suppressed
- serum ALT and AST levels [8]: consistently lower
- serum SOD activity ([8]; vs control and HND groups): significantly lower
- ROS levels induced by TGF-β1 (LX-2 cells): significantly inhibited
- Cmax (liver) [9]: 15 µM
- time of maximum intrahepatic concentration [9]: half an hour
- detection in the liver after 8 h of administration ([9]; 8 h): not detected

SMILES: [Na+].[SH-] [NaHS]
- IL-1β and IL-6 secretion (RAW264.7 macrophages): modest inhibitory effect
- MDA levels (lipid peroxidation) (HepG2 cells [10]): alleviated
- cellular ROS accumulation induced by FFA (HepG2 cells [11]): strikingly reduced the cellular fluorescence signal

SMILES: CCOC(=O)c1ccc(NC2CCCCC2)c(N)c1 [ferrostatin-1]
- cell viability after RSL3 (ferroptosis rescue) (HepG2 cells [12]): attenuated RSL3-induced cytotoxicity

SMILES: CCC[C@H](NC(=O)[C@@H]1[C@H]2CCC[C@H]2CN1C(=O)[C@@H](NC(=O)[C@@H](NC(=O)c1cnccn1)C1CCCCC1)C(C)(C)C)C(=O)C(=O)NC1CC1 [telaprevir]
- effect of inhibitor on lysosomal 3 formed from JZ-6 (HepG2 cells [1]): significant decrease
